Inhibition and IC50 data for 31 molecules are collected here from ChEMBL document CHEMBL1944537, “6-Nitrobenzimidazole derivatives: potential phosphodiesterase inhibitors: synthesis and structure-activity relationship” (Bioorg Med Chem, 2012).

What is called inhibition is the change of the read-out against control, counted positive when it falls. What is called IC50 is the midpoint of a concentration-inhibition curve.

In one assay the test system is Bothrops atrox. Description: (§1) Inhibition of Bothrops atrox venom phosphodiesterase-1 assessed as conversion of […] p-nitrophenol using bis(p-nitropheny1) phosphate as substrate preincubated for 30 mins by spectrophotometric analysis. Also on record: concentration or dose not given beside the values. The method, boiled down:
(§2)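 Crude dried snake venom as enzyme source, 0.000742 U/well, in 33 mM Tris-HCl pH 8.8 with 30 mM magnesium acetate. Substrate 0.33 mM bis(p-nitrophenyl) phosphate. Enzyme and test sample pre-incubated 30 min, then p-nitrophenol release followed as OD/min at 410 nm, 37 °C, on a microtitre plate reader. EDTA positive control. Run in triplicate; IC50 determined.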
In the case of `CSc1ccc(-c2nc3ccc([N+](=O)[O-])cc3[nH]2)cc1`, the inhibition was less than 50%.
On the same count and under the same terms, in the case of `CCOc1cccc(-c2nc3ccc([N+](=O)[O-])cc3[nH]2)c1O` it was less than 50%; in that of `O=[N+]([O-])c1ccc2nc(-c3ccccc3Cl)[nH]c2c1`, less than 50%; in that of `O=[N+]([O-])c1ccc2nc(-c3ccccc3O)[nH]c2c1`, less than 50%.
Still for that read-out and setting: as for `O=[N+]([O-])c1ccc2nc(-c3ccc(Cl)cc3Cl)[nH]c2c1`, the figure is less than 50%; as for `O=[N+]([O-])c1ccc2nc(-c3cccc4c3ccc3ccccc34)[nH]c2c1`, less than 50%; as for `O=[N+]([O-])c1ccc(Cl)c(-c2nc3ccc([N+](=O)[O-])cc3[nH]2)c1`, less than 50%.
For the molecule `O=[N+]([O-])c1ccc2nc(-c3cc(Cl)ccc3O)[nH]c2c1`, the inhibition is less than 50%.
Consider `O=[N+]([O-])c1ccc2nc(-c3ccc(Br)cc3)[nH]c2c1`, for which the inhibition was less than 50%.
With `Cc1ccc(-c2nc3cc([N+](=O)[O-])ccc3[nH]2)cc1`, the inhibition was less than 50%.
As to `COc1cccc(-c2nc3ccc([N+](=O)[O-])cc3[nH]2)c1O`, the inhibition is less than 50%.
Regarding `CN(C)c1ccc(-c2nc3ccc([N+](=O)[O-])cc3[nH]2)cc1`, the inhibition was less than 50%.
For the molecule `O=[N+]([O-])c1ccc2[nH]c(-c3ccccc3)nc2c1`, the inhibition was less than 50%.
For the molecule `O=[N+]([O-])c1ccc2nc(-c3cc(O)ccc3O)[nH]c2c1`, the inhibition was less than 50%.
Consider `O=[N+]([O-])c1ccc2nc(-c3ccc(Cl)c(Cl)c3)[nH]c2c1`, for which the inhibition is less than 50%.
Take `O=[N+]([O-])c1ccc2nc(-c3cccc4cc5ccccc5cc34)[nH]c2c1`: the inhibition is less than 50%.
With `O=[N+]([O-])c1ccc2nc(-c3ccsc3)[nH]c2c1`, the inhibition is less than 50%.
As to `O=[N+]([O-])c1ccc2[nH]c(-c3ccncc3)nc2c1`, the inhibition is less than 50%.
For the molecule `O=[N+]([O-])c1ccc2nc(-c3cc(Br)cc(Br)c3O)[nH]c2c1`, the inhibition is less than 50%.
On to `O=[N+]([O-])c1ccc2nc(-c3ccccc3F)[nH]c2c1`, for which the inhibition was less than 50%.

Target in a further assay: not listed separately
Described as §1. The method, boiled down:
as §2
With `O=[N+]([O-])c1ccc2nc(-c3ccc(O)c(O)c3)[nH]c2c1`, the IC50 was 5.7 µM.
With `O=[N+]([O-])c1ccc2nc(-c3cccc(O)c3O)[nH]c2c1`, the half-inhibitory concentration (IC50) worked out at 1.5 µM.
As for `O=[N+]([O-])c1ccc2nc(-c3ccc(O)c(O)c3O)[nH]c2c1`, the half-maximal inhibitory concentration (IC50) was 10.5 µM.
As to `O=[N+]([O-])c1ccc2nc(-c3c(O)cc(O)cc3O)[nH]c2c1`, the half-inhibitory concentration (IC50) came out at 6.4 µM.
As for `O=C(O)CN(CCN(CC(=O)O)CC(=O)O)CC(=O)O` [EDETIC ACID], the IC50 was 274 µM.
The same measure, in the same setting: in the case of `COc1ccc(-c2nc3cc([N+](=O)[O-])ccc3[nH]2)cc1OC` it was 63.1 µM; in that of `O=[N+]([O-])c1ccc2nc(-c3ccc(O)cc3O)[nH]c2c1`, 11.5 µM.
For the molecule `O=[N+]([O-])c1ccc2nc(-c3ccc(O)cc3)[nH]c2c1`, the IC50 came out at 2.4 µM.
Take `O=[N+]([O-])c1ccc(-c2nc3cc([N+](=O)[O-])ccc3[nH]2)cc1`: the IC50 was found to be 153 µM.
Still for that read-out and setting: in the case of `O=[N+]([O-])c1ccc2nc(-c3cc(Cl)cc(Cl)c3O)[nH]c2c1` it was 294 µM.
On to `O=[N+]([O-])c1ccc2[nH]c(-c3ccc(Cl)cc3)nc2c1`, for which the IC50 was determined as 120 µM.
